Experimental data: ChEMBL document CHEMBL1152738, “Synthesis and in vitro antitubercular activity of a series of quinoline derivatives” (2009)
In brackets after ≈: the same amount, converted by molar mass.

system: Mycobacterium tuberculosis; experiment: Antitubercular activity against Mycobacterium tuberculosis H37Rv after 5 days by microplate alamar blue assay; type: functional; conditions: 120 h
Procedure, shortened: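 M. tuberculosis H37Rv (ATCC 27294, rifampin- and isoniazid-susceptible) tested by MABA. Compounds serially diluted directly in Middlebrook 7H9 broth in 96-well plates, which were sealed and incubated at 37 °C for 5 days. A fresh 1:1 Alamar Blue/10% Tween 80 mix was then added and plates were incubated 24 h more. MIC was the lowest concentration preventing the blue-to-pink colour change.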

Compared with CCN(CC)Cc1cc(Nc2ccnc3cc(Cl)ccc23)ccc1O.Cl, CCCCNc1ccnc2cc(Cl)ccc12 is 8-fold lower in MIC: 100 µg/mL for the first, 12.5 µg/mL (≈ 53.3 µM) for the second.

NCCCNc1ccnc2cc(Cl)ccc12 and NCCCCNc1ccnc2cc(Cl)ccc12 cannot be ordered by MIC: over 100 µg/mL for the first, over 100 µg/mL for the second.

First: NCCCCCCNc1ccnc2cc(Cl)ccc12
Second: NCCCCCCCCNc1ccnc2cc(Cl)ccc12
The MIC of the first is 4-fold higher: 25 µg/mL (≈ 90 µM) for the first, 6.25 µg/mL (≈ 20.4 µM) for the second.

CC(C)NCCNc1ccnc2cc(Cl)ccc12 and CNCCNc1ccnc2cc(Cl)ccc12 cannot be ordered by MIC: over 100 µg/mL for the first, over 100 µg/mL for the second.

First: ClCCNc1ccnc2cc(Cl)ccc12
Second: ClCCCNc1ccnc2cc(Cl)ccc12
The MIC of the first is 4-fold lower: 12.5 µg/mL (≈ 51.8 µM) for the first, 50 µg/mL (≈ 196 µM) for the second.

OCCNc1ccnc2cc(Cl)ccc12 and OCCCNc1ccnc2cc(Cl)ccc12 cannot be ordered by MIC: over 100 µg/mL for the first, over 100 µg/mL for the second.

OCCNc1ccnc2ccccc12 and ClCCNc1ccnc2ccccc12 cannot be ordered by MIC: over 100 µg/mL for the first, over 100 µg/mL for the second.

[N-]=[N+]=Nc1ccnc2cc(Cl)ccc12 and Nc1ccnc2cc(Cl)ccc12 cannot be ordered by MIC: over 100 µg/mL for the first, over 100 µg/mL for the second.

Compared with N#CCCNc1ccnc2cc(Cl)ccc12, CCCNc1ccnc2cc(Cl)ccc12 is lower in MIC: over 100 µg/mL for the first, 50 µg/mL (≈ 227 µM) for the second.

First: CCCNCCNc1ccnc2cc(Cl)ccc12
Second: CCCCNCCNc1ccnc2cc(Cl)ccc12
The MIC of the first is lower: 100 µg/mL (≈ 379 µM) for the first, over 100 µg/mL for the second.

Going from CC(C)Nc1ccnc2cc(Cl)ccc12 to CNc1ccnc2cc(Cl)ccc12, the MIC rises from 50 µg/mL (≈ 227 µM) to 100 µg/mL (≈ 519 µM) (2-fold).

CC[C@H](CO)Nc1ccnc2cc(Cl)ccc12 and CC[C@@H](CO)Nc1ccnc2cc(Cl)ccc12 cannot be ordered by MIC: over 100 µg/mL for the first, over 100 µg/mL for the second.

First: CCCCNc1ccnc2ccccc12
Second: Nc1ccnc2ccccc12 [QUINOLIN-4-AMINE]
The MIC of the first is lower: 50 µg/mL (≈ 250 µM) for the first, over 100 µg/mL for the second.

First: [N-]=[N+]=NCCNc1ccnc2cc(Cl)ccc12
Second: NCCNc1ccnc2cc(Cl)ccc12
The MIC of the first is lower: 50 µg/mL (≈ 202 µM) for the first, over 100 µg/mL for the second.

First: NCCCCCCCCCCNc1ccnc2cc(Cl)ccc12
Second: OCCNCCNc1ccnc2cc(Cl)ccc12
The MIC of the first is lower: 3.12 µg/mL (≈ 9.34 µM) for the first, over 100 µg/mL for the second.

Going from Clc1ccc2c(NCCNC3CCCCC3)ccnc2c1 to Clc1ccc2c(NCCNCc3ccccc3)ccnc2c1, the MIC falls from 100 µg/mL (≈ 329 µM) to 50 µg/mL (≈ 160 µM) (2-fold).

Compared with CCC(CCl)Nc1ccnc2cc(Cl)ccc12 (configuration not stated), CCC(CO)Nc1ccnc2cc(Cl)ccc12 (racemic) is higher in MIC: 50 µg/mL (≈ 186 µM) for the first, over 100 µg/mL for the second.

First: OC(c1cc(C(F)(F)F)nc2c(C(F)(F)F)cccc12)C1CCCCN1 (configuration not stated) [MEFLOQUINE]
Second: C=C[C@H]1CN2CC[C@H]1C[C@H]2[C@H](O)c1ccnc2ccc(OC)cc12 [QUININE]
The MIC of the first is 4-fold lower: 25 µg/mL (≈ 66.1 µM) for the first, 100 µg/mL (≈ 308 µM) for the second.

With COc1cc(NC(C)CCCN)c2ncccc2c1 (configuration not stated) [PRIMAQUINE] the MIC was 50 µg/mL (≈ 193 µM).
